Measured values pooled from the literature.
Each line is one published result; the experiments were not run side by side.
Target: Serine/threonine-protein kinase NLK (NLK, Homo sapiens, UniProt Q9UBE8)
One construct used (Q9UBE8 1-527): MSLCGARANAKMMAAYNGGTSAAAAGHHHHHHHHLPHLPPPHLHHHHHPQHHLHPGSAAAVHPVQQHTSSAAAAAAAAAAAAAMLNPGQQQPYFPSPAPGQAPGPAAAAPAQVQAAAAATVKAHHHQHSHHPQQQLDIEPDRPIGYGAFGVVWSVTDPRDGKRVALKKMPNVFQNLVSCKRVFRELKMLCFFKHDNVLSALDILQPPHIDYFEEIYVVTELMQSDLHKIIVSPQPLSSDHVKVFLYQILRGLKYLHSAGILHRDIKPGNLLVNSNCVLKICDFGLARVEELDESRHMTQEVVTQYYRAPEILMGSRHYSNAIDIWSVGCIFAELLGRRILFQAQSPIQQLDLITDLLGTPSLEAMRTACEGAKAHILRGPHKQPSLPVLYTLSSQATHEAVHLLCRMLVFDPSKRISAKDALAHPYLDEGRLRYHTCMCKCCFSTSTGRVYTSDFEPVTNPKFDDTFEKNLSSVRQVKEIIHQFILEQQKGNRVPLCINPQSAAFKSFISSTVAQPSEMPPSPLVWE

| SMILES | assay | conditions | quantity | value |
| --- | --- | --- | --- | --- |
| O=C(Nc1cnn(-c2csc(C(=O)NC3COC3)c2)c1)Nc1c(F)cccc1Cl | enzyme activity, inhibitor | 5 µM | remaining activity | 87.4% |
| Cc1cc(NC(=O)c2cccc3cc(-c4cccc5[nH]nc(N)c45)ccc23)ccc1F | enzyme activity, inhibitor | 0.1 µM | activity vs control | 97% |
| CN1CC(Oc2cnc(C#N)cc2-c2ccn3nc(NC(=O)C4CC4)cc3c2)C1 | enzyme activity, inhibitor | 1 µM | inhibition | 10% |
| CNC(=O)c1cc(Oc2ccc(NC(=O)Nc3ccc(Cl)c(C(F)(F)F)c3)cc2)ccn1 | enzyme activity, inhibitor | 0.3 µM | inhibition | -5% |
| CC(C)(O)[C@H]1CC[C@H](Nc2ccc3ncc(-c4cccc(C(F)(F)F)c4)n3n2)CC1 | enzyme activity, inhibitor | 1 µM | remaining activity | 93.3% |
| Cc1ccc(Nc2nccc(N(C)c3ccc4c(C)n(C)nc4c3)n2)cc1S(N)(=O)=O | enzyme activity, inhibitor | 0.3 µM | inhibition | 19% |
| O=C(NCc1ncc(C(F)(F)F)cc1Cl)c1ccc2c(c1)C1(CCS(=O)(=O)CC1)[C@H](C1CC1)N2S(=O)(=O)c1ccc(F)cc1 | cell-free assay, competition with immobilised ligand | 1 µM | remaining binding | 100% |
| CCN(CC)c1ccc(C2=NNC(=O)CC2C)cc1[N+](=O)[O-] (stereo not shown) | enzyme activity, inhibitor | 10 µM | remaining activity | 105% |
| O=S(=O)(NC1CCC(c2cc(F)ccc2F)(S(=O)(=O)c2ccc(Cl)cc2)CC1)C(F)(F)F (stereo not shown) | cell-free assay, competition with immobilised ligand | 1 µM | remaining binding | 100% |
| CCN(CC)CCNC(=O)c1c(C)[nH]c(/C=C2\C(=O)Nc3ccc(F)cc32)c1C | enzyme activity, inhibitor | 10 µM | inhibition | 7% |
| CS(=O)(=O)c1cc(C2(NC(=O)c3cncc4c3cnn4-c3ccc(F)cc3)CC2)ccn1 | cell-free assay, competition with immobilised ligand | 1 µM | remaining binding | 100% |
| N#CCCc1ccc2c(c1)-c1[nH]c3ccc([N+](=O)[O-])cc3c1CC(=O)N2 | cell-free assay | 0.5 µM | remaining signal | 89.7% |
| CNC(=O)Nc1ccc2c(c1)CC[C@@]21OC(=O)N(CC(=O)N(Cc2ccc(F)cc2)[C@@H](C)C(F)(F)F)C1=O | binding, competition with immobilised ligand | 1 µM | remaining binding | 82% |
| O=C(Nc1cnn(-c2csc(C(=O)NC3COC3)c2)c1)Nc1ccccc1Cl | enzyme activity, inhibitor | 5 µM | remaining activity | 99.5% |
| Cc1cnc(NC2CCOCC2)nc1-n1cnc(C(=O)NC(CN)c2cc(F)cc(Cl)c2)c1 (stereo not shown) | enzyme activity, inhibitor, radiometric | 1 µM | remaining activity | 47% |
| O=C(NCCCC1CCCCC1)c1ccc(CNC(=O)c2cnn(-c3ccccc3)c2C(F)(F)F)cc1 | cell-free assay, competition with immobilised ligand | 0.1 µM | remaining binding | 100% |
| CC(C)(C)c1nc(-c2cccc(NS(=O)(=O)c3c(F)cccc3F)c2F)c(-c2ccnc(N)n2)s1 | enzyme activity, inhibitor, radiometric | 1 µM | remaining activity | 78% |
| COc1cc(-c2cn(C3CCc4c(F)cccc4N(CC(F)(F)F)C3=O)nn2)ccc1-n1cnc(C)c1 (stereo not shown) | cell-free assay, competition with immobilised ligand | 1 µM | remaining binding | 100% |
| Cn1cncc1C1=CN(c2ncnc3[nH]cnc23)CCS1 | enzyme activity, inhibitor, radiometric | 50 nM | inhibition | 19.6% |
